Test results reported in ChEMBL document CHEMBL3822375, “Preclinical Characterization of 3β-(N-Acetyl l-cysteine methyl ester)-2aβ,3-dihydrogaliellalactone (GPA512), a Prodrug of a Direct STAT3 Inhibitor for the Treatment of Prostate Cancer” (J Med Chem, 2016).
Calls of active or inactive are those of the source. The calls are words filed in the database; no cut-off is given here.

Tests used:
Mus musculus [1] = experiment: Toxicity in CD1 mouse assessed as effect on clinical pathological parameters at 40 to 400 mg/kg, administered as single dose through oral gavage; assay type: organism-based; conditions: in vivo
Outline: (§1)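 Male CD1 mice, 7 weeks old, 5 per group, given one oral gavage dose of 40, 200 or 400 mg/kg in 50 mM citrate buffer, pH 4.0, 5% DMSO, alongside a vehicle control group. Clinical signs, clinical pathology and histopathology were assessed, with the study ending on day 8.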

Hepatocyte = experiment: Prodrug conversion in mouse hepatocytes assessed as formation of 3-beta-(N-Acetyl-L-cysteine)-2a-beta,3-dihydrogaliellalactone after 2 hrs by UPLC-MS analysis; assay type: ADME, cell-based
Outline: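 Cryopreserved mouse hepatocytes incubated with an initial 10 µM test item (DMSO stock) in Celsis InVitro HI medium, pH 7.4, 37 °C. Cell viability checked by Trypan blue. Sampled at 0 and 120 min and stopped with an equal volume of acetonitrile. Analysed by UPLC/Q-TOF-MS.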

Mus musculus [2] = experiment: Tmax in mouse plasma assessed as galiellalactone level at 40 mg/kg, po by LC-MS/MS analysis; assay type: ADME, organism-based; conditions: in vivo
Mus musculus [3] = experiment: Toxicity in CD1 mouse assessed as effect on clinical signs at 40 to 400 mg/kg, administered as single dose through oral gavage; assay type: organism-based; conditions: in vivo; outline: as §1
Mus musculus [4] = experiment: Tmax in mouse plasma assessed as galiellalactone level at 10 mg/kg, po by LC-MS/MS analysis; assay type: ADME, organism-based; conditions: in vivo
Mus musculus [5] = experiment: Toxicity in CD1 mouse assessed as change in body weight at 200 mg/kg, administered as single dose through oral gavage measured on day 1 (reference value: 33.5 +/- 4.34 g); assay type: organism-based; conditions: in vivo
Mus musculus [6] = experiment: Toxicity in CD1 mouse assessed as change in body weight at 200 mg/kg, administered as single dose through oral gavage measured on day 4 (reference value: 34.68 +/- 4.71 g); assay type: organism-based; conditions: in vivo
[7] = Downregulation of MCL1 mRNA expression in human DU145 cells xenografted in NMRI nude mouse at 40 mg/kg, po administered 5 times per week for 4 weeks by qPCR analysis; assay type: functional, organism-based; conditions: DU-145
Outline: (§2)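 Half of each DU145 xenograft tumour was snap frozen for mRNA. MCL1 and BCL2 measured by quantitative real-time PCR: 10 min at 95°C, then 40 cycles of 95°C 15 s and 60°C 60 s. Comparative Ct method, normalized to HMBS and SDHA.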

Mus musculus [8] = experiment: Toxicity in NMRI mouse xenografted with human DU145 cells assessed as mouse survival at 40 mg/kg, po administered 5 times per week for 4 weeks measured on day 26 and day 29; assay type: organism-based, DU-145; conditions: in vivo, 672 h
Outline: (§3)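 Male NMRI-nude mice, 20 in total, were given 1.5 million DU145 cells subcutaneously in the flank. After 4 weeks they were split into two groups of 10. Each group was gavaged with 40 mg/kg or with vehicle (50 mM citrate buffer pH 4.0, 2% DMSO) daily, 5 times per week for 4 weeks. Body weight, behaviour, side effects and survival were monitored, and tumours were measured twice weekly by caliper.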

[9] = Downregulation of BCL2 mRNA expression in human DU145 cells xenografted in NMRI nude mouse at 40 mg/kg, po administered 5 times per week for 4 weeks by qPCR analysis; assay type: functional, organism-based; conditions: DU-145; outline: as §2
[10] = Toxicity in CD1 mouse at 40 to 400 mg/kg, administered as single dose through oral gavage; assay type: organism-based; conditions: in vivo
Outline: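 Male CD1 mice, 7 weeks old (27.0–38.5 g), 5 per group, given one oral gavage dose of 40, 200 or 400 mg/kg as a solution in 50 mM citrate buffer pH 4.0 with 5% DMSO. Vehicle-only control group. Weighed at randomization, day 1 before dosing, day 4 and day 8 (study end). Clinical signs, clinical pathology and histopathology were assessed to set the MTD.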

Mus musculus [11] = experiment: Cmax in mouse plasma assessed as galiellalactone level at 100 mg/kg, po by LC-MS/MS analysis; assay type: ADME, organism-based; set-up: dose 100 mg/kg, route oral; conditions: in vivo
Outline: (§4)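 Single dose to mice; oral, iv or ip as listed, in 5% DMSO/50 mM citrate buffer pH 4.0 (dosing solutions 0.5, 2 or 5 mg/mL). Oral dosing at 20 mL/kg. Terminal blood under barbiturate anaesthesia at eight time-points to 8 h, n=3 mice per time-point, EDTA plasma. Acetonitrile precipitation with internal standard, LC-MS/MS against plasma calibration lines. Non-compartmental analysis on mean data, trapezoidal AUC.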

Mus musculus [12] = experiment: Toxicity in CD1 mouse assessed as change in body weight at 40 mg/kg, administered as single dose through oral gavage measured on day 4 (reference value: 34.68 +/- 4.71 g); assay type: organism-based; conditions: in vivo
Mus musculus [13] = experiment: Cmax in mouse plasma assessed as galiellalactone level at 40 mg/kg, po by LC-MS/MS analysis; assay type: ADME, organism-based; set-up: dose 40 mg/kg, route oral; conditions: in vivo; outline: as §4
Mus musculus [14] = experiment: Tmax in mouse plasma assessed as galiellalactone level at 100 mg/kg, po by LC-MS/MS analysis; assay type: ADME, organism-based; conditions: in vivo
Plasma [15] = experiment: Half life in mouse plasma assessed as formation of galiellalactone at 5 uM by LC-MS/MS analysis; assay type: ADME, cell-free
Outline: (§5)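 Plasma of each species incubated at 37 °C with compound at 5 µM initial, 1% DMSO, n=2. Simvastatin and eucatropine run as controls. Aliquots taken at 0, 5, 15, 30 and 60 min and quenched with acetonitrile containing internal standard, then analysed by LC-MS/MS.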

Plasma [16] = experiment: Half life in dog plasma assessed as formation of galiellalactone at 5 uM by LC-MS/MS analysis; assay type: ADME, cell-free, Canis lupus familiaris; outline: as §5
Mus musculus [17] = experiment: Toxicity in CD1 mouse assessed as change in body weight at 400 mg/kg, administered as single dose through oral gavage measured on day 8 (reference value: 32.28 +/- 4.42 g); assay type: organism-based; conditions: in vivo
Mus musculus [18] = experiment: AUC (0 to t) in mouse plasma assessed as galiellalactone level at 100 mg/kg, po by LC-MS/MS analysis; assay type: ADME, organism-based; conditions: in vivo; outline: as §4
Mus musculus [19] = experiment: Toxicity in NMRI mouse xenografted with human DU145 cells assessed as behavioral alterations at 40 mg/kg, po administered 5 times per week for 4 weeks measured on day 26 and day 29; assay type: organism-based, DU-145; conditions: in vivo, 672 h; outline: as §3
DU-145 = experiment: Antitumor activity against human DU145 cells xenografted in NMRI mouse assessed as reduction of tumor growth rate at 40 mg/kg, po administered 5 times per week for 4 weeks measured on day 26 and day 29 relative to vehicle-treated control; assay type: functional, organism-based
Outline: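 NMRI-nude male mice given 1.5 million DU145 cells s.c. in the flank. After four weeks, split into two groups of ten. Oral gavage with compound at 40 mg/kg or vehicle (50 mM citrate pH 4.0, 2% DMSO), daily five times per week for four weeks. Caliper measurement twice weekly; volume = width × length × height × 0.52.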

Mus musculus [20] = experiment: AUC (0 to infinity) in mouse plasma at 40 mg/kg, po by LC-MS/MS analysis; assay type: ADME, organism-based; set-up: dose 40 mg/kg, route oral, time infinity; conditions: in vivo; outline: as §4

Q: For `COC(=O)[C@H](CS[C@H]1C2C(=O)O[C@@H]3CC[C@H](C[C@@H]1C)[C@]23O)NC(C)=O` (some centres not stated), which Activity (Mus musculus [1]) is on record?
A: Non-toxic

Q: What about the Drug metabolism (Hepatocyte) of the same compound?
A: metabolite_detected

Q: And the Tmax (Mus musculus [2])?
A: 15 min

Q: And the Activity (Mus musculus [3])?
A: Non-toxic

Q: What about the Tmax (Mus musculus [4]) of the same compound?
A: 15 min

Q: What about the Activity (Mus musculus [5]) of the same compound?
A: 33.56 g

Q: And the Activity (Mus musculus [6])?
A: 35.3 g

Q: And the Activity [7]?
A: Active

Q: What about the Activity (Mus musculus [8]) of the same compound?
A: Non-toxic

Q: And the Activity [9]?
A: Active

Q: What about the MTD [10] of the same compound?
A: 400 mg/kg

Q: And the Cmax (Mus musculus [11])?
A: 7478 ng/mL

Q: And the Activity (Mus musculus [12])?
A: 33.68 g

Q: What about the Cmax (Mus musculus [13]) of the same compound?
A: 3733 ng/mL

Q: What about the Tmax (Mus musculus [14]) of the same compound?
A: 15 min

Q: What about the t1/2 (Plasma [15]) of the same compound?
A: < 5 min

Q: And the t1/2 (Plasma [16])?
A: < 5 min

Q: And the Activity (Mus musculus [17])?
A: 32.1 g

Q: What about the AUCt (Mus musculus [18]) of the same compound?
A: 676 µg/mL/min

Q: And the Activity (Mus musculus [19])?
A: Non-toxic

Q: And the inhibition (DU-145)?
A: Active

Q: And the AUC (Mus musculus [20])?
A: 215 µg/mL/min
